Screening results: PubChem, several laboratories
MT1-MMP act inh – blocks activation of human MT1-MMP; P50281; HT1080 RFP-PRO-GFP cells, GFP/RFP ratio fluorescence, overnight; percent of plate control window, DMSO zero; GFP/RFP ratio change, % at 20 µM; hit rate 0.061% among 360,000;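 active = GFP/RFP ratio change of at least 30% with cell ATP level not reduced by more than half and red fluorescence within 50% of control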
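Assay system: HT1080 RFP-PRO-GFP cells. Benchmarks: DMSO vehicle wells and RFP-L50D-GFP reporter cell wells. Times: overnight cell settling, then overnight compound exposure, 37 °C, 5% CO2. Compound: 20 µM single dose, 1% DMSO. Read-out basis: GFP/RFP fluorescence ratio.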
ADAM17 inh – inhibits human ADAM17; inhibition, % at 6.95 µM; hit rate 0.83% among 370,000; recombinant ADAM17, EDANS/DABCYL FRET peptide cleavage; P78536;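 active = inhibition above the mean of compounds lying between control limits plus 3 SD, set per campaign, cut at about 8.5% in these data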
MPTP inh – permeability transition pore inhibition; isolated mouse mitochondria, Ca2+ swelling absorbance, 30 min; inhibition, % at 10 µM; hit rate 1.4% among 360,000; AID 602449;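 active = inhibition of 50% or more, scaled per plate between neutral and stimulator controls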
ADAM10 inh – inhibitors of human ADAM10. O14672. recombinant ADAM10, EDANS/DABCYL FRET peptide cleavage, 3 h. inhibition, % at 7 µM. hit rate 0.62% among 370,000. AID 720582;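 active = inhibition above a per-campaign cutoff equal to the mean of compounds falling between control-based bounds plus 3 SD, cut at about 20% in these data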
Target sequence (O14672 214-748 limits assumed): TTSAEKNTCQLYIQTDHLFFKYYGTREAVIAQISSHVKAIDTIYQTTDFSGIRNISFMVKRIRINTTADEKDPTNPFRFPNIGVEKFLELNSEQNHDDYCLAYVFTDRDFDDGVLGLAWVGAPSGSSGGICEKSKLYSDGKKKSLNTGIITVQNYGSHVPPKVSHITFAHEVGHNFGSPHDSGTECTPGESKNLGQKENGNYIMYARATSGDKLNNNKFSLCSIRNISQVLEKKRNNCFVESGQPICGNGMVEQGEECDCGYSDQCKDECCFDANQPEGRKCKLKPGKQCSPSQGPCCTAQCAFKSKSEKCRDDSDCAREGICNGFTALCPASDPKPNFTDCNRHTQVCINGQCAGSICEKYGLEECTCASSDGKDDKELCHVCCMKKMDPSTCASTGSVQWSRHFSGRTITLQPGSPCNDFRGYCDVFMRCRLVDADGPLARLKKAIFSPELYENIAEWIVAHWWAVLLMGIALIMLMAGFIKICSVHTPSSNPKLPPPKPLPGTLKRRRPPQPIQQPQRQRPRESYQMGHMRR
GRIN3A LBD mod – modulates the human NR3A ligand-binding domain; hit rate 2.5% among 340,000; Tm shift relative to glycine control, % at 25 µM; NR3A LBD differential scanning fluorimetry, Tm shift; 0% = protein alone, 100% = glycine-bound protein;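 active = melting temperature shift of at least 10% of the positive control shift, at one fixed dose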
SKN-1 inh – C. elegans SKN-1 inhibition; C. elegans VP596 Pgst-4::GFP/RFP ratio, acrylamide-induced, 24 h; hit rate 0.49% among 360,000; inhibition, % at 21.8 µM; AID 624304;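 active = interference check ratio from 0.5 to 1.5 plus GFP to RFP signal ratio inhibition reaching or exceeding a fixed threshold, cut at about 30% in these data, passing the limit was not always enough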
MPTP counter – membrane potential counter-screen of mitochondrial pore inhibitors | hit rate 78% among 5,000 | shares compounds with MPTP inh | isolated mitochondria, Rhodamine 123 fluorescence | inhibition, % at 10 µM; in the data active = inhibition above about 22%
MPTP swell DR – dose response confirmation of mitochondrial permeability transition pore inhibitors. IC50, µM. isolated mitochondria swelling, absorbance. shares compounds with MPTP inh. hit rate 58% among 780; in the data active = IC50 below about 20 µM
MPTP cs DR – MPTP inhibitor counter-screen activity, dose response; AID 651564; shares compounds with MPTP inh; IC50, µM; hit rate 49% among 780; isolated mitochondria counterscreen, fluorescence read-out; in the data active = IC50 below about 80 µM
Hits are given with their value; . = inactive; / = not tested or not shown; + = active, no number. Sampled rows, rich in hits. Any-hit rate of the full collection: about 4.7%.

SMILES	MT1-MMP act inh	ADAM17 inh	MPTP inh	ADAM10 inh	GRIN3A LBD mod	SKN-1 inh	MPTP counter	others
COCCNCCOc1ccc(C(C)(C)c2ccccc2)cc1	.	.	78	.	.	.	.	MPTP swell DR=7.7;MPTP cs DR=.
O=C(c1cc(C(=O)NCc2ccccc2)c(=O)n(Cc2ccccc2)c1)c1cc(Br)ccc1O	.	.	84	.	.	.	72
Cc1ncc(CN2CCCC(C(=O)c3ccc(C(C)(C)C)cc3)C2)s1 (configuration not stated)	.	.	75	.	.	.	73
Cc1ccc(-n2c(C)nc3ccccc3c2=O)c(C)c1	.	.	.	.	.	.	/
CC(=O)c1cn(Cc2ccccc2C#N)c2ccccc12	.	.	77	.	.	.	90
Cc1nn(Cc2ccccc2)c(C)c1C=C1C(=O)NC(=O)NC1=O	.	.	.	.	.	.	/
CCN(CC)CCCNC(=O)c1c(O)c2ccccc2n(Cc2ccccc2)c1=O	.	.	79	.	.	.	.	MPTP swell DR=16;MPTP cs DR=.
O=C1NC(=S)NC(=O)C1=Cc1ccc2c(c1)CCN2CCCCl	.	/	60	/	.	38	.
CCOc1cccc(CNCCc2c(C)[nH]c3ccc(OC(F)(F)F)cc23)c1O	.	.	80	.	.	.	79
CCCCC1(CCCC)C(=O)NC(=Nc2cccc(C)c2)NC1=O	.	.	92	.	.	.	93
CCCC1(CCC)C(=O)NC(=Nc2ccccc2)NC1=O	.	.	.	.	.	.	/
CC(C)(C)n1nnnc1C(c1cccs1)N1CCC2(CC1)C(=O)NCN2c1ccccc1 (configuration not stated)	.	.	.	.	/	.	/
Cc1cc(O)c2c(c1)C(=O)C13C(=C2O)C(=O)[C@H]2[C@@H](O)[C@@H]1[C@H]1[C@H](O)[C@@H]3C(=O)C3=C(O)c4c(O)cc(C)cc4C(=O)C312 (some centres not stated)	.	/	87	/	.	.	.
Cc1[nH]c2ccc(OC(F)(F)F)cc2c1CCNCc1cccc([N+](=O)[O-])c1	.	.	.	.	.	.	/
COc1cc(OC)c(OC)cc1/C=C1\C(=O)NC(=O)N(Cc2ccccc2)C1=O	.	.	.	.	.	.	/
Cc1cc(C)cc(OCCOc2cccc(C=C3C(=O)NC(=O)NC3=O)c2)c1	.	.	.	.	.	.	/
Cc1ccc(O)c(C(=O)c2cc(C(=O)NCc3ccccc3)c(=O)n(Cc3ccccc3)c2)c1	.	.	.	.	.	.	/
CN(C)P1(=O)N(C)CCN1C	.	.	.	.	/	.	/
CCOC(=O)c1c(-n2c(C)cc(/C=C3/C(=O)NC(=O)N(CC)C3=O)c2C)sc2c1CCCC2	.	.	.	.	.	.	/
CCC(c1nnnn1-c1ccc(OC)cc1)N1CCC(n2c(=O)[nH]c3ccccc32)CC1 (configuration not stated)	.	.	.	.	/	.	/
O=C(c1ccc(Cl)cc1)C1CCCN(Cc2cccc3ncccc23)C1 (configuration not stated)	.	.	97	.	.	.	72
CC(=O)c1cn(Cc2ccccc2F)c2ccccc12	.	.	73	.	.	.	70
CCC(=NCCc1c[nH]c2ccccc12)c1c(O)n(-c2ccc(C)cc2)c(=O)[nH]c1=O	.	.	.	.	.	.	/
CCC(=NCCc1c[nH]c2ccccc12)c1c(O)n(C)c(=O)n(C)c1=O	.	.	70	.	.	.	59
O=C(c1ccc(C(F)(F)F)cc1)C1CCCN(Cc2ccncc2)C1 (configuration not stated)	.	.	86	.	.	.	48
SMILES	MT1-MMP act inh	ADAM17 inh	MPTP inh	ADAM10 inh	GRIN3A LBD mod	SKN-1 inh	MPTP counter	others
Cc1ccc(-c2nc3ccccc3c(=O)n2-c2cccc(O)c2)cc1	.	.	.	.	.	.	/
CCCCCSc1cc(OC)c(CCNC)cc1OC	.	.	86	.	.	.	.	MPTP swell DR=5.3;MPTP cs DR=.
COc1cc2nc(CN3CC=C(c4ccccc4)CC3)[nH]c(=O)c2cc1OC	.	.	.	.	.	.	/
O=C(c1ccc(CNS(=O)(=O)c2ccccc2)cc1)N1CCC2(CC1)OCCO2	.	.	.	.	.	.	/
O=C1OC(c2ccc(Cl)cc2)=N/C1=C\N1CC2CC(C1)c1cccc(=O)n1C2 (configuration not stated)	.	.	.	.	.	.	/
CCOC(=O)C(NC(=O)CCl)(Nc1ccc(C(O)(C(=O)OCC)C(F)(F)F)cc1)C(F)(F)F (configuration not stated)	.	.	.	.	.	.	/
CCOc1c(Cl)cc(CNCCc2c[nH]c3ccccc23)cc1OC	.	.	.	.	.	.	/
CCN1/C(=C\C=C\C2=[N+](CC)c3ccccc3C2(C)C)C(C)(C)c2ccccc21	.	/	+	/	.	.	84
O=[N+]([O-])c1c2ccccc2cc2ccccc12	.	/	.	/	.	.	/
CCCCOc1ccc(CCN)cc1Cl	.	.	92	.	.	.	.	MPTP swell DR=6.6;MPTP cs DR=.
CCC(=NCCOc1ccc(Cl)cc1)c1c(O)n(C)c(=O)n(C)c1=O	.	.	96	.	.	.	90
Cc1ccc2c(c1)C1CN(C)CCC1N2C(=O)Nc1cccc(Cl)c1 (configuration not stated)	.	.	94	.	17	.	91
CC(=NC(C)c1ccccc1)c1c(O)[nH]c(=O)[nH]c1=O (configuration not stated)	.	.	.	.	.	.	/
CCN1C(=O)NC(=O)/C(=C/c2cc(C)n(-c3sc(C)c(C)c3C#N)c2C)C1=O	.	.	57	.	.	.	35
CN1C(=O)C(=Cc2ccccc2OCc2ccccc2Cl)C(=O)N(C)C1=O	.	.	61	.	.	.	44
COc1cc(OC)c(OC)cc1/C=C1/C(=O)NC(=O)N(Cc2ccccc2)C1=O	.	.	60	.	.	.	37
